Key:
MDA-MB-435 = assay: Cytotoxicity against human MDA-MB-435 cells assessed as cellular growth at 10 uM; assay type: functional
Outline: (§1)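 Single-dose screen run by the NCI across its 60-human-tumour-cell-line panel; growth recorded for each cell line.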

SK-OV-3 = assay: Anticancer activity against human SKOV3 cells; assay type: functional
Outline: (§2)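 NCI 60-human-tumour-cell-line panel. Selected analogues were first run at one dose, then some were carried into multi-dose testing. GI50 (50% growth inhibition), TGI (total growth inhibition) and LC50 (50% cell kill) were read as values interpolated where the dose–response curves cross these levels.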

HT-29 = assay: Cytotoxicity against human HT-29 cells assessed as cellular growth at 10 uM; assay type: functional; outline: as §1
A549 [1] = assay: Anticancer activity against human A549 cells; assay type: functional; outline: as §2
COLO 205 = assay: Anticancer activity against human COLO205 cells; assay type: functional; outline: as §2
OVCAR-3 = assay: Anticancer activity against human OVCAR3 cells; assay type: functional; outline: as §2
UACC-62 [2] = assay: Anticancer activity against human UACC62 cells; assay type: functional
TK-10 = assay: Cytotoxicity against human TK10 cells assessed as cellular growth at 10 uM; assay type: functional
SF-295 = assay: Cytotoxicity against human SF295 cells assessed as cellular growth at 10 uM; assay type: functional; outline: as §1
K562 [3] = assay: Cytotoxicity against human K562 cells assessed as cellular growth at 10 uM; assay type: functional; outline: as §1
OVCAR-8 [4] = assay: Cytotoxicity against human OVCAR8 cells assessed as cellular growth at 10 uM; assay type: functional; outline: as §1
UO-31 [5] = assay: Cytotoxicity against human UO31 cells assessed as cellular growth at 10 uM; assay type: functional
OVCAR-8 [6] = assay: Anticancer activity against human OVCAR8 cells; assay type: functional; outline: as §2
SK-MEL-2 [7] = assay: Cytotoxicity against human SK-MEL-2 cells assessed as cellular growth at 10 uM; assay type: functional; outline: as §1
DU-145 [8] = assay: Anticancer activity against human DU145 cells; assay type: functional; outline: as §2
DU-145 [9] = assay: Cytotoxicity against human DU145 cells assessed as cellular growth at 10 uM; assay type: functional; outline: as §1
K562 [10] = assay: Anticancer activity against human K562 cells; assay type: functional; outline: as §2
[11] = Growth of human H1299 cells at 10 uM after 48 hrs by MTT assay; conditions: NCI-H1299, 48 h
SR = assay: Anticancer activity against human SR cells; assay type: functional; outline: as §2
HOP-62 = assay: Anticancer activity against human HOP62 cells; assay type: functional; outline: as §2
SK-MEL-5 = assay: Anticancer activity against human SK-MEL-5 cells; assay type: functional; outline: as §2
SK-MEL-28 [12] = assay: Cytotoxicity against human SK-MEL-28 cells assessed as cellular growth at 10 uM; assay type: functional; outline: as §1
Malme-3M = assay: Anticancer activity against human MALME-3M cells; assay type: functional; conditions: read-out: LC50 (the source's name)
Outline: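 Tested by the NCI in its 60-human-tumour-cell-line panel. Dose-response curves were run, and GI₅₀ (50% growth inhibition), TGI (total growth inhibition) and LC₅₀ (50% cell killing) were read as interpolated concentrations where the curves cross those levels.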

MCF7 [13] = assay: Anticancer activity against human MCF7 cells; assay type: functional; outline: as §2
SNB-75 = assay: Anticancer activity against human SNB75 cells; assay type: functional; outline: as §2
BT-549 = assay: Anticancer activity against human BT549 cells; assay type: functional; outline: as §2
NCI-H522 [14] = assay: Anticancer activity against human NCI-H522 cells; assay type: functional; outline: as §2
MDA-MB-468 = assay: Cytotoxicity against human MDA-MB-468 cells assessed as cellular growth at 10 uM; assay type: functional; outline: as §1
RXF 393 = assay: Anticancer activity against human RXF393 cells; assay type: functional; outline: as §2
NCI-H460 = assay: Anticancer activity against human NCI-H460 cells; assay type: functional; outline: as §2
SN12C = assay: Anticancer activity against human SN12C cells; assay type: functional; outline: as §2
M14 = assay: Anticancer activity against human M14 cells; assay type: functional; outline: as §2
UACC-62 [15] = assay: Cytotoxicity against human UACC62 cells assessed as cellular growth at 10 uM; assay type: functional
UO-31 [16] = assay: Anticancer activity against human UO31 cells; assay type: functional
SK-MEL-28 [17] = assay: Anticancer activity against human SK-MEL-28 cells; assay type: functional; outline: as §2
NCI-H522 [18] = assay: Cytotoxicity against human NCI-H522 cells assessed as cellular growth at 10 uM; assay type: functional; outline: as §1
SK-MEL-2 [19] = assay: Anticancer activity against human SK-MEL-2 cells; assay type: functional; outline: as §2
A549 [20] = assay: Cytotoxicity against human A549 cells assessed as cellular growth at 10 uM; assay type: functional; outline: as §1
T47D = assay: Cytotoxicity against human T47D cells assessed as cellular growth at 10 uM; assay type: functional
SW-620 = assay: Cytotoxicity against human SW620 cells assessed as cellular growth at 10 uM; assay type: functional
HCT-15 = assay: Anticancer activity against human HCT15 cells; assay type: functional; outline: as §2
[21] = Anticancer activity against human Hs 578T cells; assay type: functional; outline: as §2
HCC 2998 = assay: Anticancer activity against human HCC2998 cells; assay type: functional; outline: as §2
HCT-116 = assay: Anticancer activity against human HCT116 cells; assay type: functional; outline: as §2
CAKI-1 = assay: Anticancer activity against human Caki1 cells; assay type: functional; outline: as §2
RPMI-8226 = assay: Anticancer activity against human RPMI8226 cells; assay type: functional; outline: as §2
HOP-92 [22] = assay: Cytotoxicity against human HOP92 cells assessed as cellular growth at 10 uM; assay type: functional; outline: as §1
HOP-92 [23] = assay: Anticancer activity against human HOP92 cells; assay type: functional; outline: as §2
MCF7 [24] = assay: Cytotoxicity against human MCF7 cells assessed as cellular growth at 10 uM; assay type: functional; outline: as §1
[25] = read-out: LC50 (the source's name)

Compound: Cc1ccc(C(=O)Nc2c(NC(=O)CN3CCN(C)CC3)ccc3c2C(=O)c2ccccc2C3=O)cc1
- Activity (MDA-MB-435): 11.15%
- GI50 (SK-OV-3): > 100 µM
- TGI (SK-OV-3): > 100 µM
- CC50 (SK-OV-3; [25]): > 100 µM
- Activity (HT-29): 3.69%
- TGI (A549 [1]): > 100 µM
- CC50 (A549 [1]; [25]): > 100 µM
- GI50 (COLO 205): 2.22 µM
- LC50 (COLO 205): > 100 µM
- TGI (COLO 205): 4.08 µM
- GI50 (OVCAR-3): 2.43 µM
- CC50 (OVCAR-3; [25]): > 100 µM
- GI50 (UACC-62 [2]): 2.52 µM
- CC50 (UACC-62 [2]; [25]): > 100 µM
- Activity (TK-10): 101.93%
- Activity (SF-295): 89.86%
- Activity (K562 [3]): -4.52%
- Activity (OVCAR-8 [4]): 46.43%
- Activity (UO-31 [5]): 70.66%
- GI50 (OVCAR-8 [6]): > 100 µM
- TGI (OVCAR-8 [6]): > 100 µM
- CC50 (OVCAR-8 [6]; [25]): > 100 µM
- Activity (SK-MEL-2 [7]): 123.64%
- GI50 (DU-145 [8]): > 100 µM
- TGI (DU-145 [8]): > 100 µM
- CC50 (DU-145 [8]; [25]): > 100 µM
- Activity (DU-145 [9]): 82.12%
- GI50 (K562 [10]): 2.09 µM
- growth, % of control at 10 µM [11]: 13%
- LC50 (SR): > 100 µM
- TGI (SR): 4.65 µM
- GI50 (HOP-62): > 100 µM
- LC50 (50% cell kill) (HOP-62): > 100 µM
- TGI (HOP-62): > 100 µM
- GI50 (SK-MEL-5): 1.94 µM
- CC50 (SK-MEL-5; [25]): > 100 µM
- Activity (SK-MEL-28 [12]): -57.56%
- CC50 (Malme-3M): > 100 µM
- GI50 (MCF7 [13]): 3.13 µM
- TGI (MCF7 [13]): > 100 µM
- CC50 (MCF7 [13]; [25]): > 100 µM
- GI50 (SNB-75): > 100 µM
- TGI (SNB-75): > 100 µM
- CC50 (SNB-75; [25]): > 100 µM
- GI50 (BT-549): > 100 µM
- TGI (BT-549): > 100 µM
- CC50 (BT-549; [25]): > 100 µM
- TGI (NCI-H522 [14]): > 100 µM
- CC50 (NCI-H522 [14]; [25]): > 100 µM
- Activity (MDA-MB-468): 7.43%
- TGI (RXF 393): > 100 µM
- CC50 (RXF 393; [25]): > 100 µM
- GI50 (NCI-H460): 3.36 µM
- LC50 (50% cell kill) (NCI-H460): > 100 µM
- TGI (NCI-H460): > 100 µM
- TGI (SN12C): > 100 µM
- CC50 (SN12C; [25]): > 100 µM
- GI50 (M14): 2.22 µM
- TGI (M14): 4.65 µM
- Activity (UACC-62 [15]): -20.65%
- TGI (UO-31 [16]): > 100 µM
- CC50 (UO-31 [16]; [25]): > 100 µM
- GI50 (SK-MEL-28 [17]): 1.87 µM
- Activity (NCI-H522 [18]): 88.21%
- GI50 (SK-MEL-2 [19]): > 100 µM
- TGI (SK-MEL-2 [19]): > 100 µM
- CC50 (SK-MEL-2 [19]; [25]): > 100 µM
- Activity (A549 [20]): 83.89%
- Activity (T47D): 52.62%
- Activity (SW-620): 39.17%
- GI50 (HCT-15): 3.36 µM
- LC50 (HCT-15): > 100 µM
- TGI (HCT-15): > 100 µM
- GI50 [21]: > 100 µM
- TGI [21]: > 100 µM
- CC50 [21, 25]: > 100 µM
- GI50 (HCC 2998): 3 µM
- TGI (HCC 2998): > 100 µM
- CC50 (HCC 2998; [25]): > 100 µM
- GI50 (HCT-116): 3.08 µM
- TGI (HCT-116): > 100 µM
- CC50 (HCT-116; [25]): > 100 µM
- TGI (CAKI-1): > 100 µM
- CC50 (CAKI-1; [25]): > 100 µM
- GI50 (RPMI-8226): 3.25 µM
- LC50 (50% cell kill) (RPMI-8226): > 100 µM
- TGI (RPMI-8226): > 100 µM
- Activity (HOP-92 [22]): 90.68%
- GI50 (HOP-92 [23]): 0.87 µM
- LC50 (concentration giving 50% cell kill) (HOP-92 [23]): > 100 µM
- TGI (HOP-92 [23]): 9.19 µM
- Activity (MCF7 [24]): 31.79%

Reference: ChEMBL document CHEMBL1926565, “Synthesis, antiproliferative activities and telomerase inhibition evaluation of novel asymmetrical 1,2-disubstituted amidoanthraquinone derivatives” (Eur J Med Chem, 2012)
